Reference: ChEMBL document CHEMBL3297648, “Diterpenoids from the Chinese liverwort Heteroscyphus tener and their antiproliferative effects” (J Nat Prod, 2014)
Calls of active or inactive are those of the source. The rule behind the calls is not given here.

How the values were obtained:
[1] = Cell cycle arrest in human PC3 cells assessed as accumulation at subG1 phase at 20 uM after 24 hrs by propidium iodide staining based flow cytometry (reference value: 0.13%); type: functional; conditions: PC-3
NCI-H1299 = experiment: Antiproliferative activity against human NCI-H1299 cells assessed as inhibition of cell viability after 24 hrs by MTT assay; type: functional, cell-based; conditions: NCI-H1299, 24 h
How it was run: (§1)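 Cells grown to 50–70% confluence (RWPE1 in K-SFM with pituitary extract and EGF; the other lines in RPMI 1640 with 10% FBS), 5% CO2, 37 °C. Treated for 24 h with DMSO vehicle, compounds, or cisplatin as positive control. MTT (5 mg/mL) added for 4 h, formazan dissolved in DMSO, absorbance read at 570 nm. Viability taken relative to untreated cells after blank subtraction, IC50 fitted from % viability, at least three experiments.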

DU-145 [2] = experiment: Induction of apoptosis in human DU145 cells assessed as PARP cleavage at 20 uM after 12 hrs by western blot analysis; type: functional, cell-based
How it was run: (§2)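 Cells exposed to 20 μM for the stated times. Lysis in RIPA plus protease inhibitors, BCA protein assay, equal protein on 12% SDS-PAGE, transfer to nitrocellulose. Blocking in 5% milk/TBST 1 h; primary antibodies overnight at 4 °C; secondary 1:2000 for 45 min; ECL detection. GAPDH served as loading control.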

PC-3 [3] = experiment: Induction of apoptosis in human PC3 cells assessed as early apoptotic cells at 20 uM after 24 hrs by Annexin V-FITC/propidium iodide staining based flow cytometry (reference value: 0.79%); type: functional
How it was run: (§3)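 Cells seeded in 6-well plates for 24 h, then given 20 μM for the stated times. Cells were trypsinized, PBS-washed, stained with annexin V-FITC/PI, and analysed immediately by flow cytometry. Means ± SD of three independent experiments; Student's t test against untreated control.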

DU-145 [4] = experiment: Increase in H2AX protein expression in human DU145 cells at 20 uM after 2 to 48 hrs by western blot analysis; type: functional, cell-based
How it was run: (§4)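 Cells treated at 20 μM for various times, lysed in RIPA buffer with protease/phosphatase inhibitors, protein quantified by BCA. Equal protein run on 12% SDS-PAGE, transferred to nitrocellulose, blocked 1 h in 5% milk/TBST, primary antibodies overnight at 4 °C, secondary 1:2000 for 45 min, ECL detection on film. GAPDH used as loading control.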

DU-145 [5] = experiment: Cell cycle arrest in human DU145 cells assessed as accumulation at S phase at 20 uM after 24 hrs by propidium iodide staining based flow cytometry (reference value: 25.94%); type: functional
PC-3 [6] = experiment: Induction of apoptosis in human PC3 cells assessed as cleaved caspase-3 level at 20 uM after 12 hrs by western blot analysis; type: functional, cell-based; how it was run: as §2
PC-3 [7] = experiment: Induction of apoptosis in human PC3 cells assessed as necrotic cells at 20 uM after 8 hrs by Annexin V-FITC/propidium iodide staining based flow cytometry (reference value: 0.98%); type: functional; how it was run: as §3
[8] = Antiproliferative activity against human RWPE1 cells assessed as inhibition of cell viability after 24 hrs by MTT assay; type: cell-based; conditions: RWPE-1, 24 h; how it was run: as §1
A549 = experiment: Antiproliferative activity against human A549 cells assessed as inhibition of cell viability after 24 hrs by MTT assay; type: functional, cell-based; conditions: A549, 24 h; how it was run: as §1
DU-145 [9] = experiment: Induction of DNA damage in human DU145 cells assessed as gamma-H2AX phosphorylation at ser139 at 20 uM by western blot analysis; type: functional, cell-based; conditions: TDE = time-dependent effect; how it was run: as §4
PC-3 [10] = experiment: Induction of apoptosis in human PC3 cells assessed as early apoptotic cells at 20 uM after 8 hrs by Annexin V-FITC/propidium iodide staining based flow cytometry (reference value: 0.79%); type: functional; how it was run: as §3
PC-3 [11] = experiment: Induction of ROS generation in human PC3 cells at 20 uM pretreated for 1 hr with 5 mM antioxidant NAC measured after 24 hrs by DCFH-DA staining based flow cytometry; type: functional, cell-based
How it was run: (§5)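 Cells in RPMI 1640 with 10% FBS, 5% CO2, 37 °C, treated at 50−70% confluence (DMSO vehicle). After exposure, cells were loaded with 10 μM DCFH-DA for 30 min at 37 °C, washed, resuspended in PBS, and read at once by flow cytometry. For NAC runs, cells got 5 mM NAC 1 h before compound. ROS reported as ratio relative to untreated control.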

DU-145 [12] = experiment: Induction of apoptosis in human DU145 cells at 20 uM by Annexin V-FITC/propidium iodide staining based flow cytometry; type: functional, cell-based; conditions: TDE = time-dependent effect; how it was run: as §3
PC-3 [13] = experiment: Induction of apoptosis in human PC3 cells assessed as PARP cleavage at 20 uM after 12 hrs by western blot analysis; type: functional, cell-based; how it was run: as §2
K562 = experiment: Antiproliferative activity against human K562 cells assessed as inhibition of cell viability after 24 hrs by MTT assay; type: functional, cell-based; conditions: K562, 24 h; how it was run: as §1
PC-3 [14] = experiment: Induction of apoptosis in human PC3 cells assessed as late apoptotic cells at 20 uM after 8 hrs by Annexin V-FITC/propidium iodide staining based flow cytometry (reference value: 7.92%); type: functional; how it was run: as §3
[15] = Antiproliferative activity against HBE cells assessed as inhibition of cell viability after 24 hrs by MTT assay; type: cell-based; conditions: Homo sapiens; how it was run: as §1
PC-3 [16] = experiment: Induction of ROS generation in human PC3 cells at 20 uM after 6 hrs by DCFH-DA staining based flow cytometry; type: functional, cell-based; how it was run: as §5
DU-145 [17] = experiment: Induction of apoptosis in human DU145 cells assessed as early apoptotic cells at 20 uM after 24 hrs by Annexin V-FITC/propidium iodide staining based flow cytometry (reference value: 1.60%); type: functional; how it was run: as §3
[18] = Cell cycle arrest at G0/G1 phase in human PC3 cells after 24 hrs by propidium iodide staining based flow cytometry; type: functional; conditions: PC-3
[19] = Decrease in Cdk4 protein expression in human DU145 cells after 2 to 48 hrs by western blot analysis; type: functional, cell-based; conditions: DU-145
How it was run: (§6)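 Western blot of cyclin D1, cyclin E, Cdk4 and p21 in PC3 and DU145 lysates. Lysis in RIPA buffer plus protease inhibitors, BCA quantification, 12% SDS-PAGE, nitrocellulose transfer, milk block, primaries overnight at 4 °C, secondary 1:2000 for 45 min, ECL read-out. GAPDH served as loading control.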

NCI-H292 = experiment: Antiproliferative activity against human NCI-H292 cells assessed as inhibition of cell viability after 24 hrs by MTT assay; type: functional, cell-based; conditions: NCI-H292, 24 h; how it was run: as §1
NCI-H446 = experiment: Antiproliferative activity against human NCI-H446 cells assessed as inhibition of cell viability after 24 hrs by MTT assay; type: functional, cell-based; conditions: NCI-H446, 24 h; how it was run: as §1
PC-3 [20] = experiment: Antiproliferative activity against human PC3 cells assessed as inhibition of cell viability at 20 uM pretreated for 1 hr with 5 mM antioxidant NAC measured after 24 hrs by MTT assay; type: functional, cell-based
PC-3 [21] = experiment: Increase in p21CIP1 protein expression in human PC3 cells after 2 to 48 hrs by western blot analysis; type: functional, cell-based; how it was run: as §6
[22] = Cell cycle arrest in human PC3 cells assessed as accumulation at G2/M phase at 20 uM after 24 hrs by propidium iodide staining based flow cytometry (reference value: 10.43%); type: functional; conditions: PC-3
DU-145 [23] = experiment: Induction of apoptosis in human DU145 cells assessed as necrotic cells at 20 uM after 24 hrs by Annexin V-FITC/propidium iodide staining based flow cytometry (reference value: 0.21%); type: functional; how it was run: as §3

IC50 (NCI-H1299): 35.1 µM
IC50 (A549): > 40 µM
IC50 (K562): 15.8 µM
IC50 (NCI-H292): 17.1 µM
IC50 (NCI-H446): 39.5 µM
Compound: C=C[C@@](C)(O)CC[C@@H]1C(C)=CC[C@@H]2C(C)(C)CCC[C@@]12C
Activity [1]: 2.39%
Activity (DU-145 [2]): Active
Activity (PC-3 [3]): 1.61%
Activity (DU-145 [4]): inactive
Activity (DU-145 [5]): 8.73%
Activity (PC-3 [6]): Active
Activity (PC-3 [7]): 2.95%
IC50 [8]: 81 µM
Activity (DU-145 [9]): tde
Activity (PC-3 [10]): 2.27%
Activity (PC-3 [11]): inactive
Activity (DU-145 [12]): tde
Activity (PC-3 [13]): Active
Activity (PC-3 [14]): 15.29%
IC50 [15]: 53.9 µM
Activity (PC-3 [16]): inactive
Activity (DU-145 [17]): 7.16%
Activity [18]: Dose-dependent effect
inhibition [19]: Active
inhibition (PC-3 [20]): inactive
Activity (PC-3 [21]): Active
Activity [22]: 10.9%
Activity (DU-145 [23]): 4.55%
